Legend:
Steryl-sulfatase [1] = target: T1, Steryl-sulfatase (Homo sapiens, UniProt P08842); experiment: Inhibitory constant against human steroid sulfatase
T1 sequence (P08842 whole entry): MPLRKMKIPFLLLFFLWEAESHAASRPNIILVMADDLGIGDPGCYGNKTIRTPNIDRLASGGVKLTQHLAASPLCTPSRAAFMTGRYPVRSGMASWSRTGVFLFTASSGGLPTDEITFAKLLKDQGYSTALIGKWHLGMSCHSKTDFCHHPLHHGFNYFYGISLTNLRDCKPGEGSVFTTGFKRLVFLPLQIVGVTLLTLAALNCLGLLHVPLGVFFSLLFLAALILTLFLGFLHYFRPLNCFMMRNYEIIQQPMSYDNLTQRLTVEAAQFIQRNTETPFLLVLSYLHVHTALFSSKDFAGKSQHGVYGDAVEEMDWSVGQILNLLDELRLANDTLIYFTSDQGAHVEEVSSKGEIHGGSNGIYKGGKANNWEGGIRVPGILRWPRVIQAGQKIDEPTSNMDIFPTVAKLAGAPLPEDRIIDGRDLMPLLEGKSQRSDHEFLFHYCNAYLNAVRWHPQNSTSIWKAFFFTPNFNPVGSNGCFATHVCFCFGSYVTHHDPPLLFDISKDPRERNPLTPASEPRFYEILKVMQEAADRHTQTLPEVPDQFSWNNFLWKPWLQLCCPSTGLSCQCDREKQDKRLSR
How it was run: (§1)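 Purified human STS (from recombinant CHO cells) at 37 °C; 4-methylumbelliferyl sulfate cleavage monitored fluorimetrically, substrate varied 0.05–2 mM at several inhibitor concentrations. Initial velocities from the linear phase (fluorescence units per min); Ki calculated from Hanes plots ([S]/v versus [S]).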

Steryl-sulfatase [2] = target: T1, Steryl-sulfatase; experiment: Inhibitory concentration against human steroid sulfatase
How it was run: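 Human STS purified to homogeneity from recombinant CHO cells; fluorimetric assay following cleavage of 4-methylumbelliferyl sulfate (fixed at 0.75 mM) at 37 °C, 1 h incubations with or without inhibitor. Initial velocity taken from the linear phase as fluorescence units per min; IC50 derived by a previously described method.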

Steryl-sulfatase [3] = target: T1, Steryl-sulfatase; experiment: Inhibitory concentration against human steroid sulfatase expressed in CHO cells; assay type: cell-based
How it was run: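 Intact recombinant CHO cells overexpressing STS, live-cell variant for reversible inhibitors; 4-methylumbelliferyl sulfate substrate at 0.5 mM, 4 h incubation with inhibitor; fluorimetric read-out of substrate cleavage, IC50 determined.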

Steryl-sulfatase [4] = target: T1, Steryl-sulfatase; experiment: Inhibitory constant against human Steroid sulfatase; how it was run: as §1

CC(C)(C)OC(=O)N1CCN(C(=O)NS(=O)(=O)c2ccc(Cl)cc2)CC1
Ki (Steryl-sulfatase [1]): 14500 nM
IC50 (Steryl-sulfatase [2]): 3600 nM
IC50 (Steryl-sulfatase [3]): 12000 nM

CC(C)(C)OC(=O)N1CCC(C(=O)NS(=O)(=O)c2cc(C(F)(F)F)cc(C(F)(F)F)c2)CC1
Ki (Steryl-sulfatase [1]): 220 nM
IC50 (Steryl-sulfatase [2]): 210 nM
IC50 (Steryl-sulfatase [3]): 780 nM

CC(C)(C)OC(=O)N1CCC(C(=O)NS(=O)(=O)c2cc(Cl)cc(Cl)c2)CC1
IC50 (Steryl-sulfatase [3]): 1260 nM

CC(C)(C)OC(=O)N1CCC(C(=O)NS(=O)(=O)c2ccc(Cl)cc2)CC1
Ki (Steryl-sulfatase [1]): 16100 nM
IC50 (Steryl-sulfatase [2]): 8600 nM
IC50 (Steryl-sulfatase [3]): 9800 nM

CC(C)(C)OC(=O)N1CCC(C(=O)NS(=O)(=O)c2c(Cl)sc(Cl)c2Br)CC1
Ki (Steryl-sulfatase [4]): 12 nM
IC50 (Steryl-sulfatase [2]): 26 nM
IC50 (Steryl-sulfatase [3]): 270 nM

O=C(Cc1ccccc1)O[C@H]1C[C@H]2CC[C@@H](C1)N2C(=O)NS(=O)(=O)c1ccc(Cl)cc1
IC50 (Steryl-sulfatase [2]): 910 nM
IC50 (Steryl-sulfatase [3]): 6270 nM

CC(C)(C)OC(=O)N1CCC(C(=O)NS(=O)(=O)c2c(Cl)cccc2Cl)CC1
IC50 (Steryl-sulfatase [3]): 9900 nM

— ChEMBL document CHEMBL1144338, “N-Acyl arylsulfonamides as novel, reversible inhibitors of human steroid sulfatase” (Bioorg Med Chem Lett, 2005)
